NSD2 inh – NSD2 histone methyltransferase inhibitors, primary screen, biochemical, AlphaScreen, single concentration, set 2; Histone-lysine N-methyltransferase NSD2 (Homo sapiens), O96028; NSD2 peptide methylation, 120 min; inhibition, % at 12.5 µM; 0.54% of 310,000 active; AID 743445, 2014; in the data active means inhibition above about 50%
Casp6 inh – human caspase-6 inhibitors, primary screen, biochemical, VEID-R110 fluorescence, single point, set 2. P55212. 0.53% of 350,000 active. purified caspase-6, Z-VEID-R110 cleavage fluorescence. AID 686996, 2013. inhibition, % at 12.5 µM;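 active means mean inhibition across replicates at least about 35%, with every replicate also reaching that limit, limit read from the data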;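 further: 0% = median of neutral control wells and 100% = no fluorescence left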
Target sequence (P55212 24-179 limits assumed): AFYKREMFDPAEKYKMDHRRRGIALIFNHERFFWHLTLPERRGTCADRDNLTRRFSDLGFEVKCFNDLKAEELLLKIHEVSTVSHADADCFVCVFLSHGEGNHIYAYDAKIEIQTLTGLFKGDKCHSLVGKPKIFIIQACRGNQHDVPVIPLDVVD
Target sequence (P55212 194-293 limits assumed): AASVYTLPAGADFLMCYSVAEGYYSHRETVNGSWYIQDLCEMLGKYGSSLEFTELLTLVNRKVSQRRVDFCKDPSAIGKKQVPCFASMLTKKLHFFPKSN
TDP2 absorb – human TDP2 enzyme inhibitors, primary screen, biochemical, epi absorbance, recombinant enzyme. Tyrosyl-DNA phosphodiesterase 2 (Homo sapiens), O95551. T5PNP hydrolysis, p-nitrophenol absorbance 415 nm. inhibition, % at 12.8 µM. 0.34% of 370,000 active;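 active means inhibition above the mean of all tested compounds plus 3 SD, set per campaign, cut at about 25% in these data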;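 further: 0% = DMSO with enzyme and 100% = buffer with substrate but no TDP2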
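Read-out basis: percent inhibition. System: recombinant human TDP2. Buffer or medium: Mg2+-containing Tris-HCl buffer, pH 7.5. Repeats: single replicate. Timing: reaction 2 h, 37 °C. Benchmarks: high control without enzyme, low control DMSO plus TDP2. Probe or stimulus: 5 mM T5PNP. Doses: 12.8 µM only. Measured by: epi absorbance of p-nitrophenol freed from T5PNP by hydrolysis.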
LEDGF integ inh – blockers of LEDGF/p75-dependent integrase strand transfer – biochemical, TR-FRET, high throughput, primary screen; 0.64% of 370,000 active; inhibition, % at 3.7 µM; TR-FRET IN-LEDGF/p75 DNA integration, Eu/Cy5; HIV-1 integrase (with human LEDGF/p75);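 active means inhibition above the screen-wide mean plus 3 SD, cut at about 13% in these data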;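 further: signal is the Cy5 over europium emission ratio at 671 and 618 nm; 0% = plate median of compound wells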
UCH37 inh – inhibitors of human UCH37 deubiquitinase, primary screen, biochemical, Ub-AMC cleavage, fluorescence. inhibition, % (no concentration beside the values). purified proteasome/UCH37. 0.33% of 330,000 active. Ubiquitin carboxyl-terminal hydrolase isozyme L5 (Homo sapiens), Q9Y5K5;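 active means mean inhibition over replicate wells above about 20%, limit read from the data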;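 further: 0% = compound-free wells with enzyme and 100% = wells lacking proteasome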
Target sequence (Q9Y5K5 whole entry, looked up): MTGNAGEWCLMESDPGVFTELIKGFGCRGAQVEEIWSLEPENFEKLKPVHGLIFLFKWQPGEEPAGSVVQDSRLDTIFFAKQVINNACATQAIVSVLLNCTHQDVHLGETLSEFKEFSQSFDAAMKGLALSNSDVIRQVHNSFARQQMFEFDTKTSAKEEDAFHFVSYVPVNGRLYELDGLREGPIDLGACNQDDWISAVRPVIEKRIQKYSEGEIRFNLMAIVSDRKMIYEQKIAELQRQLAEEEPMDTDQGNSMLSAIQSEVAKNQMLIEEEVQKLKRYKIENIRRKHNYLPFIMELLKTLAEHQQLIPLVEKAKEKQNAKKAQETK
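Schedule: 30 min plus 25 min, room temperature / Material: human UCH37 within purified proteasomes / Technique: AMC fluorescence intensity at 355/460 nm / Buffer or medium: pH 7.4 Tris-HCl (50 mM) with ovalbumin, ATP-MgCl2, DTT / Controls: wells without proteasome as full block, compound-free enzyme plus substrate as uninhibited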
TDP2 confirm – human TDP2 enzyme inhibitors, retest, confirmation, biochemical, epi absorbance, recombinant enzyme; shares compounds with TDP2 absorb; absorbance read-out; inhibition, % at 12.8 µM; 22% of 1,100 active; in the data active means inhibition above about 25%;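 further: 0% = vehicle with enzyme and 100% = no enzyme buffer only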
Active calls of the source: *; x = no result shown. An excerpt weighted towards active compounds, which were near 1.3% of everything screened.

SMILES	NSD2 inh	Casp6 inh	TDP2 absorb	LEDGF integ inh	UCH37 inh	TDP2 confirm
COc1ccc(Cc2nnc(SCC(=O)NC(C)c3ccccc3)o2)cc1 (configuration not stated)	0.3	x	71.7*	-0.9	4.2	-6.2
COc1ccc(C=NNC(=O)COc2cc(C)cc(C)c2)cc1COC(C)=O	x	x	x	x	2.5	x
COc1cc(Cc2nccc3cc(OC)c(OC)cc23)c(S(=O)(=O)O)cc1OC	-0.6	16.0	40.5*	5.1	1.4	3.6
COc1ccc2nc(NC(=O)CSc3ccccc3)sc2c1	0.6	x	25.7*	0.9	0.5	5.1
CCCCCC(=O)Nc1cc(S(=O)(=O)N2CCCCC2)ccc1N1CCCCC1	-1.2	4.1	-1.3	-0.4	-4.0	x
COc1ccc(C=NNC(=O)c2cc(OC)c(OC)c(OC)c2)cc1CN1CCc2cc(OC)c(OC)cc2C1C (configuration not stated)	x	x	x	x	4.8	x
CC(C(=O)NC1CCCCCC1)c1ccc([N+](=O)[O-])cc1 (configuration not stated)	-3.9	-0.2	24.6*	-2.2	1.1	-3.1
CC1=NN(c2ccc(Cl)c(C(=O)O)c2)C(=O)C1	9.5	81.8*	44.0*	5.7	5.1	6.0
COCC(C)n1c(C)cc(C(=O)COC(=O)CCc2nc3ccccc3c(=O)[nH]2)c1C (configuration not stated)	1.5	-3.6	31.2*	0.4	-1.9	11.3
Cn1c(=O)[nH]c(=O)c2c1nc(N1CCNCC1)n2Cc1ccccc1	2.1	-6.1	25.6*	-1.3	2.4	5.0
CC(=N/N=C1/NC(=O)CC(C(=O)O)S1)c1ccc(F)cc1 (configuration not stated)	x	x	x	x	2.3	x
O=c1[nH]c(Nc2ccccn2)cc2ccccc12	x	90.4*	49.1*	7.2	x	27.4*
Nc1cccc(C(=O)NN=Cc2ccsc2)c1	x	x	x	x	1.1	x
COc1ccc(Nc2nc3ccccc3nc2-n2nc(C)cc2C)cc1	x	x	5.6	-3.4	-1.6	x
COC(=O)CCC(=O)OC1(C)C(=O)C=C2C=C(C3CC3)N(C(CO)CO)C=C2C1=O (configuration not stated)	x	17.2	29.9*	2.0	3.4	13.6
Cc1nn(C)c(C(=O)NN=Cc2ccc(C(F)(F)F)cc2)c1[N+](=O)[O-]	x	x	x	x	0.1	x
O=C(CCC(=O)NC1CCCCC1)NCc1ccc(F)cc1	-3.1	-2.0	48.4*	-2.1	5.1	-1.1
Cc1ccsc1C=NNC(=O)c1ccc2ccccc2c1	x	x	x	x	2.5	x
OC(CNCc1ccc(Cl)cc1)COc1ccccc1 (configuration not stated)	-0.7	-4.6	24.6*	1.7	3.2	-2.1
Cc1ccccc1OCC(O)CN1CCN(CC(O)COc2ccccc2C)C(C)C1 (configuration not stated)	3.2	-2.4	26.2*	1.7	2.7	4.8
CC(=NNS(=O)(=O)c1cc(C)ccc1C)c1ccc2c(c1)OCO2	x	x	x	x	5.1	x
O=C(Cc1ccccc1)NCC(=O)NN=Cc1cccs1	x	x	x	x	2.6	x
Cc1cccc(OCC(=O)Nc2ccc(NC(=O)c3ccccc3)cc2)c1	-1.2	-5.2	8.3	1.3	-1.3	x
COc1cc(C(=S)N2CCCCC2)ccc1OCC(=O)Nc1ccc(F)cc1	1.4	3.3	50.5*	1.7	2.6	-4.2
O=C(Cn1cncn1)NN=Cc1ccc(Cl)cc1	x	x	x	x	1.4	x
SMILES	NSD2 inh	Casp6 inh	TDP2 absorb	LEDGF integ inh	UCH37 inh	TDP2 confirm
COc1ccc(N(CC(=O)NN=Cc2ccc(-c3ccc([N+](=O)[O-])cc3)o2)S(=O)(=O)c2ccc(C)cc2)cc1Cl	x	x	x	x	6.6	x
CC(C)=CC(=O)Nc1nnc(-c2ccccc2)s1	1.0	-0.7	-10.7	1.2	2.6	x
CCOC(=O)c1c(NC(=O)c2ccco2)n(C2CCCCC2)c2nc3ccccc3nc12	x	x	59.8*	8.5	-78.3	60.2*
O=C(NN=Cc1cccc2nccnc12)c1ccccc1O	x	x	x	x	8.2	x
Cc1ccc(NC(=O)CSCc2cc(=O)n3ccsc3n2)c(C)c1	0.1	-4.5	33.5*	-0.3	0.7	5.8
CCn1c(C)nc2cc(C(=O)N/N=C/c3cccc(OC)c3O)ccc21	0.2	-7.4	-15.1	-8.6	x	x
N#Cc1sc2nc(-c3ccccc3)cc(-c3ccco3)c2c1N	x	x	54.1*	7.6	8.8	56.4*
O=C(Nc1ccc(Cl)cn1)C1CCCN1S(=O)(=O)c1ccccc1 (configuration not stated)	-2.3	x	1.3	-5.0	5.9	x
CCCCSCc1[nH]c(=O)[nH]c1C(=O)CCCCC(=O)OCC	0.3	x	6.2	9.9	4.5	x
O=C(C1=C(O)C(=O)N(CC2CCCO2)C1c1cccc(O)c1)c1ccco1 (configuration not stated)	1.9	7.6	27.1*	3.9	8.9	9.7
CCCOc1ccc(CC(=O)NN=Cc2ccc(F)cc2)cc1	x	x	x	x	1.8	x
COc1ccc(CCNC(=O)Cn2c(=O)n(CCCC(=O)NCc3ccco3)c(=O)c3sccc32)cc1OC	-3.9	-1.8	26.5*	3.3	0.6	2.6
COc1cc(C2C(C(=O)c3ccco3)=C(O)C(=O)N2CC2CCCO2)ccc1O (configuration not stated)	0.2	0.6	-2.2	-2.2	5.7	x
Clc1ccc(CON=C2CCCc3nonc32)cc1	x	x	x	x	0.8	x
CCN(CC)c1ccc(C(=O)NN=Cc2ccc(OC)cc2OC)cc1	x	x	x	x	-22.4	x
S=C(N/N=C/c1ccc2c(c1)OCO2)NC1CC2CCC1C2 (configuration not stated)	0.2	4.2	25.6*	3.6	x	6.6
COc1cc(C=NNc2nn3cnnc3c3ccccc23)ccc1O	x	x	x	x	5.8	x
O=C(NN=Cc1ccc(Cl)cc1Cl)c1sccc1-n1cccc1	x	x	x	x	4.0	x
Cc1ccc(S(=O)(=O)N=C(c2ccc(Cl)cc2)N2CCOCC2)cc1	x	x	x	x	7.6	x
CCN1CCN(C2=C(NS(=O)(=O)c3ccc(Br)cc3)C(=O)c3ccccc3C2=O)CC1	90.4*	68.5*	28.2*	8.8	13.1	22.9
O=C(Nc1ccc(S(=O)(=O)N2CCCCC2)cc1)C1CC(=O)N(c2ccc(Cl)cc2)C1 (configuration not stated)	-2.1	-2.4	24.8*	-0.7	0.1	-5.6
O=C(CN1CCCCC1)Nc1c2c(nc3ccccc13)N(c1ccccc1)CC2	-0.5	-5.3	44.8*	14.3*	-125.1	8.8
